Bioassay records (PubChem)
Only some compounds are listed: those with a hit (about 0.62% of all), similar ones and a draw of the others.
A340 absorber: absorbance at 340 nm; fold change at 10 µM; compound absorbance at 340 nm, fold over control; 65,000 tested, under 10 active; AID 708;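 active means at 10 µM dose, initial 340 nm absorbance at least 2 fold that of control wells; inactive means change under 2 fold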;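 further: initial absorbance extrapolated from kinetic A340 decline of NADH oxidation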
HePTP inh: blocks human HePTP tyrosine phosphatase; recombinant HePTP phosphatase activity, OD absorbance; inhibition, % at 20 µM; 0.64% of 110,000 active; AID 521; in the data active means inhibition above about 50%;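 further: plate controls were vehicle for no effect and reference inhibitor for full effect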
Target sequence (P35236 whole entry, looked up): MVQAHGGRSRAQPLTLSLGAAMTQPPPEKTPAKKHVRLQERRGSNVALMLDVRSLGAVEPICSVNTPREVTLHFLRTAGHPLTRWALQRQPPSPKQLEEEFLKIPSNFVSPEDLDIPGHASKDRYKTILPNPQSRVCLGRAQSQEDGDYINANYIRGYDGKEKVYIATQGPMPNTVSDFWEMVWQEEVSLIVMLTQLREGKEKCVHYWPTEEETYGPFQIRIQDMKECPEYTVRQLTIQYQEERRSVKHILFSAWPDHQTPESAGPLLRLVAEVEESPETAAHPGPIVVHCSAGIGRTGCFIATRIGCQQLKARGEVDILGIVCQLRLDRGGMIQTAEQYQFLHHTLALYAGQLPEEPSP
AP complement: alternative pathway complement inhibition, orthogonal assay. Human serum alternative complement pathway, LPS-coated ELISA, C3 deposition; tested in compound mixtures. 0.08% of 62,000 active. AID 1235. inhibition, % at 5 µM;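 active means inhibition above 30% in each of the two pooled mixtures holding the compound, so the lower value exceeds 30%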;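 further: 0% = serum in Mg-EGTA without compound and 100% = EDTA serum blank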
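Medium: diluted human serum in Mg2+-EGTA GVB++. Assay system: human serum complement alternative pathway, C3 deposition onto LPS. Also added: Plate-bound LPS. Technique: Anti-C3 ELISA, OD 450 nm. Measure: percent inhibition. Incubation: 1 h at 37 °C. Dosing: 5 µM each compound, pools of ten, 50 µM per pool.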
* = called active by the depositor; / = no result given; ! = a repeat was not active.

SMILES | A340 absorber | HePTP inh | AP complement
O=C(O)C1Nc2ccc3ccccc3c2C2C=CCC12 (stereo unspecified) | / | 102* | /
O=C(Oc1c(Br)cc(Br)cc1/C=N/NC(=O)c1ccccn1)c1cccc(F)c1 | / | 6 | /
CCOC(=O)C1=C(C)N=c2s/c(=C\c3ccccc3O)c(=O)n2C1c1cccc(OC)c1 (stereo unspecified) | / | 0 | /
COc1c(Br)cc(Cl)cc1/C=C1\C(=O)NC(=S)N(c2ccc(C)cc2)C1=O | / | 103* | /
CCOc1ccc(C(=O)Nc2ccc(OC(F)(F)F)cc2)cc1 | / | 103* | /
Cc1cc(N/C=C/C(=O)c2ccc(Cl)s2)no1 | / | 102* | /
COc1cccc(-n2cnc3cccc(N)c32)c1 | 1.1 | 92*! | -1
CCOc1ccc(C(=O)Nc2cc(-c3nc4ccccc4o3)ccc2OC)cc1Br | / | 11 | /
O=C1NC(=S)NC(=O)C1=Cc1ccc(OCc2ccc3ccccc3c2)c(Br)c1 | / | 52* | /
CCOC(=O)c1ccc2c(c1)C1C=CCC1C(c1ccc([N+](=O)[O-])cc1)N2 (stereo unspecified) | / | 8 | /
O=C1NC(=S)NC(=O)C1=Cc1cc(Br)c(Sc2ccc(Cl)cc2)o1 | / | 76* | /
Cc1ccc([N+](=O)[O-])cc1-c1ccc(/C=C2/C(=O)NN(c3ccc(Cl)cc3)C2=O)o1 | / | 94* | /
CC(=O)C1=C(O)CCC1=N | 1 | 4 | 39*
COc1cc(C2SCC(=O)N2CCc2ccc(OC)c(OC)c2)ccc1O (stereo unspecified) | / | -12 | /
Cc1ccc(C(=O)NNC(=O)c2ccccc2C)cc1 | / | -1 | /
CCCCCCOc1ccc(N2C(=O)CC(N3CCN(c4ccccn4)CC3)C2=O)cc1 (stereo unspecified) | / | 13 | /
O=C(O)C1CC=CCC1C(=O)NCCc1ccc(Cl)cc1 (stereo unspecified) | / | 8 | /
COc1ccc(C2=NC(=Cc3ccc(Br)cc3)C(=O)O2)cc1 | / | -16 | /
Cc1ccc([N+](=O)[O-])c2c1NC(c1ccc(Br)cc1)C1CC=CC21 (stereo unspecified) | / | 8 | /
CCOC(=O)c1c(NC(=O)c2ccncc2)sc(C(C)=O)c1C | / | 105* | /
Cc1cc(C=O)c(C)n1-c1ccc(Cl)c(Cl)c1 | / | -4 | /
COc1ccc(CC(=O)Nc2ccc(-c3nc4ccccc4o3)c(O)c2)cc1OC | / | 89* | /
CCc1nnc(NC(=O)C2CCCC2)s1 | / | -7 | /
NS(=O)(=O)c1ccc(NC(=O)c2c(Cl)cccc2Cl)cc1 | / | 104* | /
CC(=O)NS(=O)(=O)c1ccc(NC(=O)/C=C/c2ccc(C(C)(C)C)cc2)cc1 | / | 6 | /
SMILES | A340 absorber | HePTP inh | AP complement
COc1ccc(N2C(=O)c3ccc(C(=O)Nc4ccccc4I)cc3C2=O)cc1 | / | 4 | /
Cc1cc(Br)cc(/C=N/NC(=O)c2ccc3c(c2)OCO3)c1O | / | -3 | /
COc1cc(/C=C2/SC(=S)NC2=O)cc(Cl)c1OCc1cccc2ccccc12 | / | 102* | /
CCOc1cc(/C=C2/SC(=S)NC2=O)cc(Cl)c1OCc1ccc(Cl)cc1Cl | / | 84* | /
CC(C)c1ccc(-c2cc(C(=O)O)c3ccccc3n2)cc1 | / | 1 | /
N#C/C(=C/c1ccc(O)cc1)C(=O)Nc1cccc(Br)c1 | / | 2 | /
Cc1cc(Br)ccc1N1C(=O)/C(=C/C=C/c2ccccc2)C(=O)NC1=S | / | -3 | /
CCCOc1c(Cl)cc(/C=C2/SC(=S)NC2=O)cc1OC | / | -2 | /
O=C(CSc1ccccn1)Nc1ccc2c(c1)C(=O)c1ccccc1C2=O | / | 105* | /
O=C1NC(=S)N(c2ccccc2)C(=O)/C1=C/c1ccc(-c2ccc(Cl)c(C(=O)O)c2)o1 | / | 23 | /
Cc1ccc(N2C(=O)/C(=C\c3ccc(-c4ccc(Cl)c(C(=O)O)c4)o3)C(=O)NC2=S)cc1 | / | 66* | /
Cc1cc(C)c(C(=O)/C(=C/c2ccccc2F)c2ccccc2)c(=O)[nH]1 | / | 4 | /
COc1ccc(CC(=O)Nc2ccc(O)c(-c3nc4cc(Cl)ccc4o3)c2)cc1OC | / | -6 | /
N#C/C(=C/c1ccc(O)c([N+](=O)[O-])c1)C(=O)Nc1cccc(Br)c1 | / | 102* | /
CC(=O)Nc1ccc(NC(=O)c2c(Cl)cccc2Cl)cc1 | / | -4 | /
CC1=C(C(=O)Nc2ccc(Cl)cc2)C(c2ccc(C)cc2)NC(=S)N1 (stereo unspecified) | / | 0 | /
O=C(O)c1cc(-c2cccs2)nc2ccccc12 | / | 92* | /
O=C(/C=C/c1ccco1)Nc1cc(Cl)ccc1C(=O)O | / | 102* | /
Cc1cc(C(=O)O)ccc1-n1c(C)ccc1C | 0.98 | 104* | -1
O=C(/C=C/c1ccco1)Nc1ccc(-c2nc3ccccc3s2)c(O)c1 | / | 104* | /
O=C(O)CN1C(=O)/C(=C\c2ccc(Cl)c(Cl)c2)SC1=S | / | -2 | /
O=C(CCC(=O)N/N=C/c1cc(Br)ccc1O)N/N=C\c1cc(Br)ccc1O | / | -1 | /
COc1ccc(C2=NN(CN3C(=O)C(=O)c4cc(Br)ccc43)C(c3cccc([N+](=O)[O-])c3)C2)cc1 (stereo unspecified) | / | 2 | /
COC(=O)c1cc2c(=O)n3ccccc3nc2n(Cc2cccnc2)c1=N | 1.1 | 4 | -6
COc1ccc(/C=C/C(=O)c2cccc(Br)c2)cc1OC | / | -3 | /
SMILES | A340 absorber | HePTP inh | AP complement
O=C(CN1C(=O)/C(=C\c2ccccc2F)SC1=S)Nc1cccc(C(=O)O)c1 | / | 8 | /
COC(=O)/C=C(\C)NC(=O)c1cccs1 | 1 | -8 | -13
CC(=O)NS(=O)(=O)c1ccc(NC(=O)Cc2ccccc2)cc1 | / | 7 | /
CC(=O)N/N=C/c1ccc2c(c1)OCO2 | / | 5 | /
CC(C)(C)c1cc(/C=N/O)c(C(C)(C)C)s1 | / | -15 | /
COc1ccc(C(=O)c2ccc(OC)cc2OC)c(OC)c1 | / | 5 | /
O=C(/C=C/c1ccco1)Nc1ccc(O)c(-c2nc3ccccc3o2)c1 | / | 3 | /
O=C(Nc1ccccc1Cl)c1ccccc1C(F)(F)F | / | 104* | /
c1cnc(N2CCN(c3ncnc4c3oc3ccccc34)CC2)nc1 | 1 | 5 | 22
O=C(Cc1ccc(Cl)cc1)Nc1ccc(Nc2ccccc2)cc1 | / | -1 | /
O=C(NC12CC3CC(CC(C3)C1)C2)N1CCC(C(O)(c2ccccc2)c2ccccc2)CC1 | / | -3 | /
O=[N+]([O-])c1ccc2c(c1)C1C=CCC1C(c1ccc(Cl)cc1)N2 (stereo unspecified) | / | -4 | /
COc1cccc(Oc2ccc(N)cn2)c1 | 1 | -4 | 0
Cc1c(C(=O)N2CCCCC2)sc(NC(=O)Cc2ccccc2)c1C#N | / | -1 | /
Cc1cc([N+](=O)[O-])ccc1-c1ccc(/C=C2/C(=O)NC(=S)N(c3ccc(Cl)cc3)C2=O)o1 | / | -2 | /
CSc1cccc(NS(=O)(=O)c2ccc(F)cc2)c1 | 1.1 | 2 | 34*
Cc1ccc(-c2ccccc2)n1-c1cccc(C(=O)O)c1 | / | 3 | /
Cc1cc(C)nc(NS(=O)(=O)c2ccc(N=Cc3c(C)[nH]n(-c4ccc(C)c(C)c4)c3=O)cc2)n1 | / | -19 | /
CC1CCc2c(sc(NC(=O)c3cccc(C(=O)O)c3)c2C(N)=O)C1 (stereo unspecified) | / | 103* | /
CC(/C=C/c1ccccc1)=N\N=C1\NC(=O)C(Cc2ccccc2)S1 (stereo unspecified) | / | 104* | /
C[n+]1cccc(C(=O)NCCOC(=O)c2ccccc2)c1 | / | -1 | /
